Rows were chosen to be rich in hits. Some 2.3% of all compounds tested hit in one or more screens of this group.
RAM network inh = inhibitors of the yeast RAM network, primary screen, dse1pr::URA3 reporter, 5-FOA selection | inhibition, % at 50 µM | S. cerevisiae dse1pr::URA3 reporter, 5-FOA growth OD615, 2 d; analog-sensitive cbk1-as2 kinase mutant strain | AID 868, 2007 | 1.8% of 190,000 active;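 active = inhibition above a set limit, 3 SD over mean compound inhibition, cut at about 8.4% in these data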;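 note: 0% = DMSO-only wells with no growth and 100% = 10 µM 1-NA-PP1 full growth; inhibition rescues growth on 5-FOA so higher OD means more RAM inhibition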
ABCB1 inh = ABCB1 efflux pump inhibitors, primary screen, cell-based, multiplex, flow cytometry, ABCG2 counter-screen; CCRF-Adr cells, JC-1 efflux; inhibition, % at 6.6 µM; ATP-dependent translocase ABCB1 (Homo sapiens), P08183; 0.067% of 190,000 active; in the data active = inhibition above about 40%;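 note: 0% = vehicle and 100% = reference inhibitor; higher value means more JC-1 retained so stronger ABCB1 efflux block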
Target sequence (P08183 whole entry, looked up): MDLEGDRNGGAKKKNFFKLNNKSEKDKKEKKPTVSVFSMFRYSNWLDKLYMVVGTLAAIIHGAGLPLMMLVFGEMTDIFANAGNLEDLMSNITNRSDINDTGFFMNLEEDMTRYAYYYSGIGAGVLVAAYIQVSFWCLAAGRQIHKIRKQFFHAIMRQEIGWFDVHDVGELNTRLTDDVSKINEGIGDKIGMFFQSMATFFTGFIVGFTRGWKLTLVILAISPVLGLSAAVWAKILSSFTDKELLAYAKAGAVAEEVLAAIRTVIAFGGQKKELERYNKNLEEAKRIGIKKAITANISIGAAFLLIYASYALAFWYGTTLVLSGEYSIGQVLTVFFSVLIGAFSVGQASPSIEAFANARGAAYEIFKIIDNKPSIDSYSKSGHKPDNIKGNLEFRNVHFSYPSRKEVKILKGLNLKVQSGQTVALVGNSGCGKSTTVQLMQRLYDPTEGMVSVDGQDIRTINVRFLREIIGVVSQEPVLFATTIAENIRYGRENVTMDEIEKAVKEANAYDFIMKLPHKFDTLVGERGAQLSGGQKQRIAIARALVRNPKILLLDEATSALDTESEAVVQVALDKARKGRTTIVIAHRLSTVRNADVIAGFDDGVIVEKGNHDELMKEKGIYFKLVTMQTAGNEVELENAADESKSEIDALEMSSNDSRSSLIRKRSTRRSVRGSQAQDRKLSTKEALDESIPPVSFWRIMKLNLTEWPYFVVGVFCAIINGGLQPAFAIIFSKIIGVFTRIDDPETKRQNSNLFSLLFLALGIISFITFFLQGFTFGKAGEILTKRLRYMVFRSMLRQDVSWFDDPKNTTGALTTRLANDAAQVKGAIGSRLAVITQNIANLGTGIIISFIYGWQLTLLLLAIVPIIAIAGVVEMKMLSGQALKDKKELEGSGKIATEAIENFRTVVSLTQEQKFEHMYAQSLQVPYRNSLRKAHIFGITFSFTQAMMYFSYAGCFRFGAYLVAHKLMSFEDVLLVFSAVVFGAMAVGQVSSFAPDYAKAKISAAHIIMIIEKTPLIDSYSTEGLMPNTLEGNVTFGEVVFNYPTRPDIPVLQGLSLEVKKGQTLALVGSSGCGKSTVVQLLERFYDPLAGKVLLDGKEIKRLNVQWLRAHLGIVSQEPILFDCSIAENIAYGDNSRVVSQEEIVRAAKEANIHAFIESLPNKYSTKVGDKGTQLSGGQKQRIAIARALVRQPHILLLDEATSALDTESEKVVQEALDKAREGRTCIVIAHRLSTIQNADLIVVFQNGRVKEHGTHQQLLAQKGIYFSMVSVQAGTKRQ
Arbovirus inh = antivirals against arbovirus infection, primary screen, cell-based, full library, 10K replicate subset; arbovirus infection cell-based antiviral screen; inhibition, % at 10 µM; AID 1251, 2008; 0.37% of 200,000 active; in the data active = inhibition above about 30%
ABCG2 block = ABCG2 efflux pump inhibitors, primary screen, multiplex with ABCB1, IgMXP3 cells, flow cytometry; Broad substrate specificity ATP-binding cassette transporter ABCG2 (Homo sapiens), Q9UNQ0; JC-1 efflux; inhibition, % at 6.6 µM; 0.1% of 190,000 active;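 active = inhibition above 80%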;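 note: 0% = DMSO and 100% = nicardipine control wells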
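Assay system – ABCG2 IgMXP3 and barcoded ABCB1 CCRF-Adr cell mix · Input – 3 million cells/mL in well · Reagent – JC-1 fluorescent substrate · Compound – single test compound dose, 6.6 µM final · Timing – 10 min exposure at 25 °C with rotation, no wash · Detection – flow cytometry of retained JC-1 fluorescence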
RAM 5-FOA = 5-FOA growth of efflux-deficient control yeast, dose response, counter-screen for RAM network inhibitor project, S. cerevisiae, OD615. shares compounds with RAM network inh. AID 1305, 2008. max inhibition, %. S. cerevisiae efflux-deficient reporter strain, 5-FOA growth OD615, 2 days. 1,200 tested, under 10 active; call rule not given here;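 note: plate controls were vehicle for no effect and reference inhibitor for full effect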
* hit, by the source's call; nt = not tested or not shown.

SMILES	RAM network inh	ABCB1 inh	Arbovirus inh	ABCG2 block	RAM 5-FOA
C=CCn1c(SCc2cc(C(C)=O)ccc2OCC)nc2ccccc2c1=O	16*	3	-6	7	3
CCc1oc2ccccc2c1C(=O)c1cc(Br)c(O)c(Br)c1	16*	0	-13	0	1
O=C(Nc1nc(-c2cc(Cl)sc2Cl)cs1)c1ccccc1	8	0	-22	0	nt
S=C(NCC1CCCCC1)Nc1ccc(Oc2ccccc2)cc1	15*	0	-38	3	2
COc1ccccc1OCC(=O)Nc1ccc(-c2nnc(-c3ccco3)o2)cc1	12*	0	-2	0	2
O=C(COC(=O)CNS(=O)(=O)c1ccc2ccccc2c1)Nc1ccccc1Sc1ccccc1	23*	1	4	4	4
Cc1ccc(Nc2ccc(C(F)(F)F)cc2[N+](=O)[O-])cc1	7	1	0	5	nt
CCCCNC(=S)N(C)/N=C/c1ccc(OCc2ccc(C(=O)OC)cc2)c(OC)c1	14*	0	-14	3	7
COc1ccc(N=C2S/C(=C\c3ccc(OC(C)C(=O)O)c(OC)c3)C(=O)N2CCc2c[nH]c3ccccc23)cc1 (stereo not drawn)	8	-1	-6	-2	nt
O=C(NCCO)c1ccc(Oc2ccc(C(F)(F)F)cc2[N+](=O)[O-])cc1	1	0	-6	26	nt
COc1cc(NS(=O)(=O)c2ccc(Nc3nc(-c4ccccc4)cs3)cc2)nc(OC)n1	11*	0	-5	0	2
CCCCn1c(SCC(=O)N2CCC(C)CC2)nc2ccsc2c1=O	1	7	13	64	nt
COc1ccccc1NS(=O)(=O)c1cc(NC(C)=O)ccc1N1CCCCC1	2	2	3	3	nt
CCCCCCNC(=O)CC(c1ccccc1)c1cc(Br)ccc1O (stereo not drawn)	11*	0	-36	0	2
CCN1/C(=C/C=C/C=C/c2sc3ccccc3[n+]2CC)Sc2ccccc21	22*	-1	-45	0	9
O=C(Nc1ccccc1C(=O)NCc1ccccc1)c1ccccc1Br	1	3	5	28	nt
COc1ccc2nc3c(cc2c1)c(NC(=O)c1cccs1)nn3CC(C)C	2	0	-8	0	nt
Cc1[nH]n(-c2ccccc2)c(=O)c1N=Nc1ccccc1	13*	1	17	1	2
O=C(c1ccc(C(F)(F)F)cc1)N1CCC(=O)N(C(COCc2ccccc2)Cc2ccccc2)CC1 (stereo not drawn)	26*	3	-28	5	2
COC(=O)c1ccc(Cl)c(NC(=O)NC23CC4CC(CC(C4)C2)C3)c1	5	1	-3	14	nt
CCOC(=O)C1=C(CSc2nc(-c3ccccc3)ccc2C#N)OC(N)=C(C#N)C1c1ccc(OC)cc1 (stereo not drawn)	19*	1	-6	3	4
c1ccc(-c2nc(CSc3nnnn3-c3ccccc3)cs2)cc1	7	0	9	1	2
COc1ccc(N=C2NC(=O)/C(=C\C=C\c3ccccc3)S2)cc1	1	0	-14	0	nt
CCOC(=O)C(NC(=O)c1cccc(Cl)c1)(OCc1ccc(F)cc1)C(F)(F)F (stereo not drawn)	1	0	49*	6	nt
CCOc1cc(C2NN=C(c3ccccc3)S2)ccc1OCc1ccc(F)cc1 (stereo not drawn)	12*	0	-3	20	3
SMILES	RAM network inh	ABCB1 inh	Arbovirus inh	ABCG2 block	RAM 5-FOA
O=S(=O)(c1ccc(F)cc1)n1ccc(-c2cccc(OCc3ccc(Cl)cc3Cl)c2)n1	12*	0	5	-1	2
CCOC(=O)c1cnc(SC)nc1Nc1cccc(F)c1	16*	0	-6	0	2
C=CCn1c(SCCC)nc2sc3c(c2c1=O)CCc1ccccc1-3	15*	0	3	5	3
CC1=NN(c2nc(-c3ccc(F)cc3)cs2)C(=O)C1	3	0	9	-1	nt
CCCCc1ccc(/C=C2\C(=O)c3ccccc3C(O)=C2C(=O)OCC)cc1	14*	12	-40	8	8
N#Cc1nc(-c2ccccc2)oc1NCCN1CCCCC1	1	0	3	1	nt
O=C(/C=C/c1ccc(-c2ccccc2[N+](=O)[O-])o1)c1ccc(Br)cc1	12*	0	-3	30	3
COc1ccc(-c2[nH]ncc2[C@@H]2C[C@H]3CN(Cc4ccccc4C)C(=O)[C@]34CCCN24)cc1	1	9	-8	6	nt
COCCCN1C(=O)C(O)=C(C(=O)c2ccco2)C1c1cccc(Br)c1 (stereo not drawn)	2	0	-1	2	nt
CCOC(=O)c1cnc(-c2ccccc2)nc1Oc1ccc(Cl)cc1	14*	0	0	2	1
Cc1ccc(SCc2cc(=O)[nH]c(Nc3nc(C)c4cccc(C)c4n3)n2)cc1	2	1	3	3	nt
CCO[C@H]1OC(C(=O)N2CCCCCCC2)=C[C@@H](C2CCCCC2)[C@@H]1CCCO	1	1	-2	5	nt
CCOC(=O)c1ccc(N2C(=O)C(C)=C(C)C2=O)cc1	1	1	-10	3	nt
O=C(OCc1ccccc1)C1=[N+]([O-])OC(C(=O)OCc2ccccc2)C1c1c[nH]c2ccccc12 (stereo not drawn)	12*	0	-11	-1	4
O=C(Nc1ccccc1C(=O)N1CCCCC1)C1CCCCC1	2	0	2	3	nt
COc1ccc(C(=O)/C=C/Nc2ccc(S(=O)(=O)Nc3onc(C)c3C)cc2)cc1	13*	0	3	-7	5
CCOC(=O)c1c(-c2ccc(C)o2)csc1NC(=O)CSc1nnc(C)s1	11*	-3	7	2	nt
CCCCCC(=O)O[C@]1(C(C)=O)CC[C@H]2[C@@H]3CCC4=CC(=O)CC[C@]4(C)[C@H]3CC[C@@]21C	12*	3	-34	4	3
Cc1ccc(CN2C3=NCCN3c3ccccc32)cc1	4	1	1	5	nt
COc1ccccc1-c1ccc(/C=C2/C=C(CC(C)C)OC2=O)o1	14*	0	28	-2	10
COc1cccc(N/C(SCc2ccccc2F)=C(/C#N)C(=O)NCc2cccs2)c1	16*	0	-9	-1	3
COCCCNS(=O)(=O)c1ccc2c(c1)OCCO2	2	1	-2	17	nt
CCOc1ccc(/C=C2\SC(=S)N(Nc3ccccc3)C2=O)cc1OC	7	-1	-14	-2	nt
Cc1nc(C)c(NC(=O)N2CCc3ccccc32)cc1NC(=O)N1CCc2ccccc21	12*	0	-2	9	3
O=C(C1=C[C@H](c2csc3ccccc23)C[C@H](OCc2ccc(CO)cc2)O1)N1CCOCC1	14*	2	-5	2	1

Screening data deposited in PubChem by several laboratories.
